Results on 1 compound are retold here after ChEMBL document CHEMBL2346503, “Synthesis and evaluation of novel (18)F-labeled spirocyclic piperidine derivatives as σ1 receptor ligands for positron emission tomography imaging” (J Med Chem, 2013).

What all share (assay type): ADME, organism-based
Holding throughout (conditions): in vivo, 1 h

Data set [1] concerns Brain. As to the kind of experiment: Biodistribution in ICR mouse brain assessed as reduction in radiotracer uptake at 370 kBq, iv after 60 minutes by gamma-counting analysis in presence of (S)-(-)raclopride. The procedure, abridged:
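Male ICR mice got saline or a blocker (haloperidol, (S)-(−)-raclopride, fluvoxamine or tamoxifen; 0.1 mL, 2.2 μmol/kg) via tail vein 5 min before 370 kBq tracer iv. Brain was γ-counted at 60 min and compared with saline controls by two-tailed Student's t test, p ≤ 0.05.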

Data set [2] has as its system Cerebellum. Briefly: Biodistribution in Sprague-Dawley rat cerebellum at 23 MBq, iv after 60 mins by microPET imaging/CT study in presence of haloperidol. The procedure, abridged:
(§1)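 Sprague-Dawley rats under isoflurane (1.5–2.5%) in oxygen received 23 MBq radiotracer (0.2 mL saline) via tail vein. Blocking animals were pre-injected with haloperidol (0.2 mL, 1 mg/kg) 5 min before the tracer. MicroPET emission was acquired for 30 min starting 60 min post-injection, followed by a 5 min CT scan; images were summed over 60–90 min.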

In data set [3] the test system is Spleen. Briefly: Biodistribution in ICR mouse spleen assessed as reduction in radiotracer uptake at 370 kBq, iv after 60 minutes by gamma-counting analysis in presence of SA4503 relative to control. Also on record: scale not given: the % may be the effect or the level left. A digest of the protocol:
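Male ICR mice were given saline or SA4503 (0.1 mL; 2, 5 or 10 μmol/kg) via tail vein 5 min before [18F]radiotracer (370 kBq, 0.1 mL, iv). Killed at 60 min. Organs were gamma-counted as % ID/g and reduction was computed versus saline controls. Two-tailed independent Student's t test, p ≤ 0.05.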

Data set [4] deals with Cerebellum. As to the kind of experiment: Biodistribution in Sprague-Dawley rat cerebellum at 23 MBq, iv after 60 mins by microPET imaging/CT study. The procedure, abridged:
as §1

Data set [5] deals with Rattus norvegicus. As to the kind of experiment: Biodistribution in Sprague-Dawley rat internal capsule at 23 MBq, iv after 60 mins by microPET imaging/CT study in presence of haloperidol. The procedure, abridged: as §1
Data set [6] deals with Rattus norvegicus. As to the kind of experiment: Biodistribution in Sprague-Dawley rat internal capsule at 23 MBq, iv after 60 mins by microPET imaging/CT study. The procedure, abridged: as §1
Data set [7] is described as follows: Drug uptake in Sprague-Dawley rat white matter at 12.2 MBq, iv after 60 mins by autoradiography. The procedure, abridged: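 [¹⁸F]-labelled tracer (0.2 mL, 12.2 MBq) given intravenously to conscious Sprague-Dawley rats (n = 3). Each rat was killed by cervical dislocation 60 min after injection. The brain was removed and frozen in liquid nitrogen, and 20 μm coronal sections were cut on a cryostat for ex vivo autoradiography of regional radioactivity.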

Data set [8] deals with Hypothalamus. Briefly: Biodistribution in Sprague-Dawley rat hypothalamus at 23 MBq, iv after 60 mins by microPET imaging/CT study in presence of haloperidol. The procedure, abridged:
as §1

Take `[18F]CCOc1ccc(CN2CCC3(CC2)OCc2ccccc23)cc1`: the Drug uptake entry in data set [1], in data set [2], in data set [4], in data set [5], in data set [6] and in data set [7] was “Active” throughout. Besides, the Drug uptake entry in data set [8] is reported as “Active”. Besides, in data set [3], the Activity is reported as 29%.
